# Test results as given in ChEMBL document CHEMBL4382225, “Dimeric cinnamoylamide analogues for regulation of tyrosinase activity in melanoma cells: A role of diamide-link chain length” (Bioorg Med Chem, 2018).
# Calls of active or inactive are those of the source. No cut-off for these calls is given here.
# What was measured:
# [1] = Antioxidant activity assessed as DPPH free radical scavenging activity after 10 mins; assay type: functional
# B16-F1 [2] = assay: Cytotoxicity against mouse B16-F1 cells at 100 to 200 uM after 72 hrs by MTT assay; assay type: cell-based; conditions: b16-f1, 72 h
# Method in brief: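 B16F1 cells grown in DMEM with 10% FBS and 1% penicillin/streptomycin at 37 °C, 5% CO₂. Seeded 1 × 10⁴ cells/well, treated at 100, 150 and 200 μM for 72 h. Medium removed, MTT added for 1 h, formazan dissolved in DMSO, absorbance at 570 nm. Mean SD of three independent experiments vs untreated cells.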
# Tyrosinase [3] = biological target: T1, Tyrosinase (Agaricus bisporus, UniProt O42713); assay: Inhibition of mushroom tyrosinase
# T1 sequence (O42713 whole entry): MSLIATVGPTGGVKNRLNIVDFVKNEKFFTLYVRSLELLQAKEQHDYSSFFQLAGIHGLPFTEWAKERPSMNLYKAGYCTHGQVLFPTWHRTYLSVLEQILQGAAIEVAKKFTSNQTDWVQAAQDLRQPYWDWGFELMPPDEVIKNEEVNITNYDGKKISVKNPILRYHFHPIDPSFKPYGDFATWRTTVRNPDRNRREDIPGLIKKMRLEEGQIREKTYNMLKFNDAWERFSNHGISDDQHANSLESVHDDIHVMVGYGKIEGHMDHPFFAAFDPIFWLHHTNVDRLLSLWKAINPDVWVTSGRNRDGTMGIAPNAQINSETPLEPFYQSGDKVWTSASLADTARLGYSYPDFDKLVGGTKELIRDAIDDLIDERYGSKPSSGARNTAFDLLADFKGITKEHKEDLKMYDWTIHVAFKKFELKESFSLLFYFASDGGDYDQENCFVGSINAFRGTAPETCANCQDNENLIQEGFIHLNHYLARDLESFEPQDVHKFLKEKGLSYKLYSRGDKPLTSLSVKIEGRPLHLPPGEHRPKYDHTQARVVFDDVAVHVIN
# B16-F1 [4] = assay: Antimelanogenic activity in mouse B16-F1 cells assessed as reduction in alpha-MSH-stimulated melanin production preincubated for 72 hrs followed by alpha-MSH-stimulation and measured after 2 hrs; assay type: functional, cell-based
# Method in brief: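 B16F1 cells seeded at 1 × 10⁵ cells/well, exposed to compound at indicated concentrations (up to 150 μM) together with 200 nM α-MSH for 72 h. Cells washed twice in PBS, dissolved in 1 N NaOH with 10% DMSO at 80 °C for 2 h, lysate absorbance read at 405 nm. IC₅₀ for melanin production; mean (SD) of three independent experiments.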
# Tyrosinase [5] = biological target: T2, Tyrosinase (Mus musculus, UniProt P11344); assay: Inhibition of tyrosinase in mouse B16-F1 cells; assay type: cell-based
# T2 sequence (P11344 whole entry): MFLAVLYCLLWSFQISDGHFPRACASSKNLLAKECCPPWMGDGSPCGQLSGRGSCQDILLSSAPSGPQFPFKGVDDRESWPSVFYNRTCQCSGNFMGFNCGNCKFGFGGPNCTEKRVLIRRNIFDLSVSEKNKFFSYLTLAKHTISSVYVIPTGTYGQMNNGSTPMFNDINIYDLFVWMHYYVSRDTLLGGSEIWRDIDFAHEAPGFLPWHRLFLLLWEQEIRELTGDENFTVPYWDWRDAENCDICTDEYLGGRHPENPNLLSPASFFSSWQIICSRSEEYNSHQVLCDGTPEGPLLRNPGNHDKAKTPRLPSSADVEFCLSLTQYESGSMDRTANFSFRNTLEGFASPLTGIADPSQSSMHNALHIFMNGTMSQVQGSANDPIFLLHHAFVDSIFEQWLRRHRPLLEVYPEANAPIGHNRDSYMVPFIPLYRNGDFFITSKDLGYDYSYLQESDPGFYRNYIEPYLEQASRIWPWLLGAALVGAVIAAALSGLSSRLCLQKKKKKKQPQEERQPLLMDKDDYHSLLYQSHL
# Method in brief: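 Lysate of B16F1 cells in RIPA buffer, spun 13,000 rpm for 30 min at 4 °C, supernatant protein quantified by BCA. IC₅₀; mean (SD) of three independent experiments.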
# [6] = Metal chelating activity of the compound assessed as Cu2+-compound complex formation at 50 uM after 10 mins by UV-Vis spectrophotometric analysis
# Method in brief: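 Copper chelation by UV–vis spectra (220–400 nm). 50 μL of 50 μM compound in ethanol mixed with 0.95 mL aqueous 10 μM CuSO₄, or water as control, incubated at 25 °C for 10 min before spectra recorded.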
# [7] = Drug uptake in mouse B16-F1 cells; assay type: ADME, cell-based
SMILES,EC50 [1] [µM],Activity (B16-F1 [2]),IC50 (Tyrosinase [3]) [µM],IC50 (B16-F1 [4]) [µM],IC50 (Tyrosinase [5]) [µM],Activity [6],Drug uptake [7]
O=C(/C=C/c1ccc(O)cc1)NCCNC(=O)/C=C/c1ccc(O)cc1,> 5000,Non-Toxic,4.6,> 150,> 150,,
COc1cc(/C=C/C(=O)NCCCCNC(=O)/C=C/c2ccc(O)c(OC)c2)ccc1O [TERRESTRIBISAMIDE],830,Non-Toxic,108,> 150,88.4,Active,
COc1ccc(/C=C/C(=O)NCCNC(=O)/C=C/c2ccc(OC)c(O)c2)cc1O,2210,Non-Toxic,84.2,> 150,> 150,,
COc1cc(/C=C/C(=O)NCCCNC(=O)/C=C/c2ccc(O)c(OC)c2)ccc1O,150,Non-Toxic,98.3,123,65.2,Active,Active
OC[C@H]1O[C@@H](Oc2ccc(O)cc2)[C@H](O)[C@@H](O)[C@@H]1O [ARBUTIN],1700,,,148,,,
COc1cc(/C=C/C(=O)NCCNC(=O)/C=C/c2ccc(O)c(OC)c2)ccc1O,90,Non-Toxic,> 150,> 150,> 150,,
COc1ccc(/C=C/C(=O)NCCCNC(=O)/C=C/c2ccc(OC)c(O)c2)cc1O,2310,Non-Toxic,55.3,111,46.7,Active,Active
O=C(/C=C/c1cccc(O)c1)NCCCCNC(=O)/C=C/c1cccc(O)c1,> 5000,Non-Toxic,> 150,> 150,> 150,,Active
O=C(/C=C/c1cccc(O)c1)NCCNC(=O)/C=C/c1cccc(O)c1,> 5000,Non-Toxic,95.3,> 150,> 150,,
COc1ccc(/C=C/C(=O)NCCCCNC(=O)/C=C/c2ccc(OC)c(O)c2)cc1O,4200,Non-Toxic,80.2,> 150,> 150,,
O=C(/C=C/c1ccc(O)cc1)NCCCCNC(=O)/C=C/c1ccc(O)cc1,> 5000,Non-Toxic,6.5,> 150,> 150,,Active
O=C(/C=C/c1cccc(O)c1)NCCCNC(=O)/C=C/c1cccc(O)c1,> 5000,Non-Toxic,55.2,95.3,40.2,Active,
O=C(/C=C/c1ccc(O)cc1)NCCCNC(=O)/C=C/c1ccc(O)cc1,> 5000,Non-Toxic,3.4,45.6,4.6,Active,
O=C1O[C@H]([C@@H](O)CO)C(O)=C1O [ASCORBIC ACID],180,,,,,,
